According to ChEMBL document CHEMBL1122123 (1982):

Tests used:
Type in all cases: functional
[1] = In vitro potency of compound to stimulate adenylate cyclase activity in melanoma cells relative to alpha-MSH
Summary of the method: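 Particulate membranes from Cloudman S-91 mouse melanoma tumors grown in DBA/2J mice were used as a cell-free system, 56 μg of protein per assay. Adenylate cyclase activity was measured as conversion of [α-³²P]ATP to [³²P]cAMP, with cAMP isolated by the Salomon method. Full dose-response curves were run in triplicate. Potency is relative to α-MSH: concentration of α-MSH at 50% response divided by that of the peptide.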

[2] = test system: Melanocyte-stimulating hormone receptor; test: In vitro potency of compound to stimulate melanosome dispersion in frog (Rana pipiens) skin relative to alpha-MSH
[3] = test system: lizard; test: In vitro potency of compound to stimulate melanosome dispersion in lizard skin relative to alpha-MSH
Summary of the method: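 Isolated Anolis carolinensis lizard skins were scored in vitro for melanosome dispersion (darkening) across the entire dose-response range. Relative potency is the ratio of the α-MSH concentration giving 50% response to the peptide concentration giving 50% response.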

Row | Compound | Potency [2] | Potency [1] | Potency [3]
1 | CCCC[C@H](NC(C)=O)C(=O)N[C@@H](CCC(=O)O)C(=O)N[C@@H](Cc1c[nH]cn1)C(=O)N[C@H](Cc1ccccc1)C(=O)N[C@@H](CCCN=C(N)N)C(=O)N[C@@H](Cc1c[nH]c2ccccc12)C(=O)NCC(N)=O | 0.02 | 7.7 | 10
2 | Ac-YEHFRWG-NH2 | 0.0002 | 0.001 | 0.0006
3 | CSCC[C@H](NC(C)=O)C(=O)N[C@@H](CCC(=O)O)C(=O)N[C@@H](Cc1c[nH]cn1)C(=O)N[C@@H](Cc1ccccc1)C(=O)N[C@@H](CCCN=C(N)N)C(=O)N[C@@H](Cc1c[nH]c2ccccc12)C(=O)NCC(N)=O | 0.0003 | – | 0.004

Second part, led by results:

Row | Potency [2] | Compound | Potency [1] | Potency [3]
4 | 0.002 | CCCC[C@H](NC(C)=O)C(=O)N[C@@H](CCC(=O)O)C(=O)N[C@@H](Cc1c[nH]cn1)C(=O)N[C@@H](Cc1ccccc1)C(=O)N[C@@H](CCCN=C(N)N)C(=O)N[C@@H](Cc1c[nH]c2ccccc12)C(=O)NCC(N)=O | 0.09 | 0.06
5 | 1e-05 | CSCC[C@H](N)C(=O)N[C@@H](CCC(=O)O)C(=O)N[C@@H](Cc1c[nH]cn1)C(=O)N[C@@H](Cc1ccccc1)C(=O)N[C@@H](CCCN=C(N)N)C(=O)N[C@@H](Cc1c[nH]c2ccccc12)C(=O)NCC(=O)O | – | 4e-05
